What was measured:
Canis familiaris [1] = experiment: Diuretic activity was evaluated by measuring amount of K+ during 0-6 hr in urine of normotensive saline loaded dogs at 3.0mg/kg, po; format: ADME, organism-based, Canis lupus familiaris; settings: dog, in vivo, 3 mg/kg
Outline: (§1)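 Conscious female dogs, each given one oral dose per experiment. Urine and heparinized venous plasma were taken at each collection time. Urine was centrifuged and chilled, and plasma was separated within 30 min. Both were assayed for Na+, K+, Cl−, urate and glucose. Results are mean excretion in mequiv kg−1 (6 h)−1, with at least two dogs per dose.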

Canis familiaris [2] = experiment: Diuretic activity was evaluated by measuring amount of Na+ during 0-6 h in urine of normotensive saline loaded dogs at 0.03 mg/kg, po; format: ADME, organism-based, Canis lupus familiaris; parameters: dose 0.03 mg/kg, route oral; settings: dog, in vivo
Outline: (§2)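 Conscious dogs, each given a single oral dose per experiment, with at least two dogs per dose. Urine volume is measured; aliquots are centrifuged and chilled. Heparinized venous blood (4 mL) is drawn at each urine collection. Urine and plasma are analyzed for Na+, K+, Cl−, urate and glucose. Result is mean Na+ excretion in mequiv kg−1 (6 h)−1.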

Canis familiaris [3] = experiment: Diuretic activity was evaluated by measuring amount of Cl- during 0-6 hr in urine of normotensive saline loaded dogs at 0.1 mg/kg, po; format: ADME, organism-based, Canis lupus familiaris; parameters: dose 0.1 mg/kg, route oral; settings: dog, in vivo; outline: as §1
Rattus norvegicus [4] = experiment: Diuretic activity was evaluated by measuring amount of Na+ during 0-6 h in urine of normotensive saline loaded rats at 3.0 mg/kg, po; format: ADME, organism-based; parameters: dose 3 mg/kg, route oral; settings: in vivo
Outline: (§3)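 Male normotensive Sprague–Dawley rats (275–375 g), eight per group. Test compound or vehicle (0.2% methylcellulose in water, 2 mL/kg) is given by mouth, followed at once by a 0.9% saline load equal to 5% of body weight. Rats are housed in metabolism cages without food or water. Urine is collected at 2, 6 and 24 h and assayed for Na+, K+, Cl−, uric acid and osmolality.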

[5] = Diuretic activity was evaluated by measuring amount of Cl- during 0-6 h in urine of normotensive […] monkey at 10mg/kg, po; format: ADME, organism-based; settings: simiiformes, in vivo
Outline: (§4)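 Male and female cynomolgus monkeys, fasted 16–18 h with water until dosing, six per dose. Compound or vehicle was given by pediatric nasogastric tube, followed at once by a 50 mL/kg water load. Monkeys were kept in metabolism cages without food or water for 6 h. Urine was collected at 0–1, 1–2, 2–4 and 4–6 h, and volume, electrolytes, uric acid and glucose were measured.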

Rattus norvegicus [6] = experiment: Diuretic activity was evaluated by measuring amount of Cl- during 0-6 hr in urine of normotensive saline loaded rats at 0.3mg/kg, po; format: ADME, organism-based; settings: in vivo
Outline: (§5)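 Male Sprague–Dawley rats (275–375 g), fed and watered ad libitum before testing but not during it, eight per group. Compound in 0.2% methylcellulose/water given orally at 2 mL/kg, immediately followed by a 0.9% saline load equal to 5% of body weight. Rats were kept in individual metabolism cages. Urine was sampled at 2, 6 and 24 h for volume, Na+, K+, Cl−, uric acid and osmolality.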

Canis familiaris [7] = experiment: Diuretic activity was evaluated by measuring amount of Na+ during 0-6 h in urine of normotensive saline loaded dogs at 1.0 mg/kg, po; format: ADME, organism-based, Canis lupus familiaris; parameters: dose 1 mg/kg, route oral; settings: dog, in vivo; outline: as §2
Canis familiaris [8] = experiment: Diuretic activity was evaluated by measuring amount of K+ during 0-6 hr in urine of normotensive saline loaded dogs at 0.03mg/kg, po; format: ADME, organism-based, Canis lupus familiaris; settings: dog, in vivo; outline: as §1
Canis familiaris [9] = experiment: Diuretic activity was evaluated by measuring amount of Cl- during 0-6 h in urine of normotensive saline loaded dogs at 1.0 mg/kg, po; format: ADME, organism-based, Canis lupus familiaris; parameters: dose 1 mg/kg, route oral; settings: dog, in vivo; outline: as §1
[10] = Diuretic activity was evaluated by measuring amount of Cl- during 0-6 h in urine of […] monkey at 30 mg/kg, po; format: ADME, organism-based; parameters: dose 30 mg/kg, route oral; settings: simiiformes, in vivo; outline: as §4
Canis familiaris [11] = experiment: Diuretic activity was evaluated by measuring amount of Na+ during 0-6 h in urine of normotensive saline loaded dogs at 10.0mg/kg, po; format: ADME, organism-based, Canis lupus familiaris; settings: dog, in vivo, 10 mg/kg; outline: as §2
Rattus norvegicus [12] = experiment: Diuretic activity was evaluated by measuring amount of K+ during 0-6 hr in urine of normotensive saline loaded rats at 0.3mg/kg, po; format: ADME, organism-based; settings: in vivo; outline: as §5
Rattus norvegicus [13] = experiment: Diuretic activity was evaluated by measuring amount of Cl- during 0-6 hr in urine of normotensive saline loaded rats at 10.0mg/kg, po; format: ADME, organism-based; settings: in vivo, 10 mg/kg; outline: as §5
[14] = Diuretic activity was evaluated by measuring amount of K+ during 0-6 h in urine of […] at 10 mg/kg, po; format: ADME, organism-based; parameters: dose 10 mg/kg, route oral; settings: simiiformes, in vivo; outline: as §4
Rattus norvegicus [15] = experiment: Percent change of arterial blood pressure in spontaneously hypertensive rats at the dose of 10 mg/kg (p.o.) after 6 hr (control BP(mm Hg)=219); format: functional; settings: route oral
Rattus norvegicus [16] = experiment: Percent change of arterial blood pressure in spontaneously hypertensive rats at the dose of 1 mg/kg (p.o.) after 6 hr (control BP(mm Hg)=215); format: functional; settings: route oral
Rattus norvegicus [17] = experiment: Oral dose necessary to produce an excretion of 2 mequiv of Na+/kg in the rat urine in the 4-h period after peroral administration; format: ADME, organism-based; settings: in vivo
Canis familiaris [18] = experiment: Diuretic activity was evaluated by measuring amount of K+ during 0-6 h in urine of normotensive saline loaded dogs at 1.0 mg/kg, po; format: ADME, organism-based, Canis lupus familiaris; parameters: dose 1 mg/kg, route oral; settings: dog, in vivo; outline: as §1
Rattus norvegicus [19] = experiment: Diuretic activity was evaluated by measuring amount of Cl- during 0-6 hr in urine of normotensive saline loaded rats at 1.0mg/kg, po; format: ADME, organism-based; settings: in vivo, 1 mg/kg; outline: as §5
Rattus norvegicus [20] = experiment: Diuretic activity was evaluated by measuring amount of Na+ during 0-6 hr in urine of normotensive saline loaded rats at 30.0mg/kg, po; format: ADME, organism-based; settings: in vivo, 30 mg/kg; outline: as §3
Rattus norvegicus [21] = experiment: Diuretic activity was evaluated by measuring amount of Cl- during 0-6 h in urine of normotensive saline loaded rats at 30.0 mg/kg, po; format: ADME, organism-based; parameters: dose 30 mg/kg, route oral; settings: in vivo; outline: as §5
Rattus norvegicus [22] = experiment: Diuretic activity was evaluated by measuring amount of Cl- during 0-6 hr in urine of normotensive saline loaded rats at 100.0mg/kg, po; format: ADME, organism-based; settings: in vivo, 100 mg/kg; outline: as §5
Rattus norvegicus [23] = experiment: Diuretic activity was evaluated by measuring amount of K+ during 0-6 h in urine of normotensive saline loaded rats at 1.0 mg/kg, po; format: ADME, organism-based; parameters: dose 1 mg/kg, route oral; settings: in vivo; outline: as §5
Rattus norvegicus [24] = experiment: Percent change of arterial blood pressure in spontaneously hypertensive rats at the dose of 10 mg/kg (p.o.) after […] (control BP(mm Hg)=219); format: functional; settings: route oral
Canis familiaris [25] = experiment: Diuretic activity was evaluated by measuring amount of Cl- during 0-6 hr in urine of normotensive saline loaded dogs at 0.03mg/kg, po; format: ADME, organism-based, Canis lupus familiaris; settings: dog, in vivo; outline: as §1
[26] = Diuretic activity was evaluated by measuring amount of Na+ during 0-6 hr in urine of normotensive […] monkey at 10mg/kg, po; format: ADME, organism-based; settings: simiiformes, in vivo
Outline: (§6)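 Male and female cynomolgus monkeys, fasted 16–18 h with water until dosing, six per dose. Compound or vehicle is given through a nasogastric tube, then a 50 mL/kg water load. No food or water for 6 h in metabolism cages. Urine is collected at 0–1, 1–2, 2–4 and 4–6 h and analyzed for electrolytes, uric acid and glucose.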

[27] = Diuretic activity was evaluated by measuring amount of Na+ during 0-6 hr in urine of normotensive […] monkey at 1 mg/kg, po; format: ADME, organism-based; parameters: dose 1 mg/kg, route oral; settings: simiiformes, in vivo; outline: as §6
Rattus norvegicus [28] = experiment: Percent change of arterial blood pressure in spontaneously hypertensive rats at the dose of 1 mg/kg (p.o.) after […] (control BP(mm Hg)=215); format: functional; settings: route oral
[29] = Diuretic activity was evaluated by measuring amount of Cl- during 0-6 h in urine of normotensive […] monkey at 3 mg/kg, po; format: ADME, organism-based; parameters: dose 3 mg/kg, route oral; settings: simiiformes, in vivo; outline: as §4

Diuretic activity (Canis familiaris [1]): 1.8 m equiv kg-1 | Diuretic activity (Canis familiaris [2]): 0.5 m equiv kg-1 | Diuretic activity (Canis familiaris [3]): 1 m equiv kg-1 | Diuretic activity (Rattus norvegicus [4]): 13.9 m equiv kg-1 | Diuretic activity [5]: 7.2 m equiv kg-1 | Diuretic activity (Rattus norvegicus [6]): 11.3 m equiv kg-1 | Diuretic activity (Canis familiaris [7]): 5 m equiv kg-1 | Diuretic activity (Canis familiaris [8]): 0.3 m equiv kg-1 | Diuretic activity (Canis familiaris [9]): 6.2 m equiv kg-1 | Diuretic activity [10]: 6.9 m equiv kg-1 | Diuretic activity (Canis familiaris [11]): 6.3 m equiv kg-1 | Diuretic activity (Rattus norvegicus [12]): 2.7 m equiv kg-1 | Diuretic activity (Rattus norvegicus [13]): 16.4 m equiv kg-1 | Diuretic activity [14]: 1.3 m equiv kg-1 | ED2 (Rattus norvegicus [17]): 3 mg/kg | Diuretic activity (Canis familiaris [18]): 1.6 m equiv kg-1 | Diuretic activity (Rattus norvegicus [19]): 14.8 m equiv kg-1 | Diuretic activity (Rattus norvegicus [20]): 14.8 m equiv kg-1 | Diuretic activity (Rattus norvegicus [21]): 17.4 m equiv kg-1 | Diuretic activity (Rattus norvegicus [22]): 16.6 m equiv kg-1 | Diuretic activity (Rattus norvegicus [23]): 3 m equiv kg-1 | Diuretic activity (Canis familiaris [25]): 0.5 m equiv kg-1 | Diuretic activity [26]: 6.6 m equiv kg-1 | Diuretic activity [27]: 2.7 m equiv kg-1 | Diuretic activity [29]: 5.3 m equiv kg-1
SMILES: CCOC(=O)COc1ccc(C(=O)c2ccc(O)c(CN)c2)c(Cl)c1Cl.Cl
Change (Rattus norvegicus [15]): -24% | Change (Rattus norvegicus [16]): -11% | Change (Rattus norvegicus [24]): -31% | Change (Rattus norvegicus [28]): -17%
